# Results as given in ChEMBL document CHEMBL1926642, “Relevance of the C-5 position to schweinfurthin induced cytotoxicity” (2011).
# Key:
# Format in all cases: functional
# HL-60(TB) = assay: Growth inhibition of human HL-60(TB) cells after 48 hrs by sulforhodamine B assay; conditions: HL-60, 48 h; for CC50: read-out: pLC50 (the source's name) (converted); for TGI: read-out: pTGI (converted)
# Procedure, shortened: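 Run in the NCI 60 cell-line screen as the full 5-dose assay that follows initial single-dose testing; GI50 is read from the dose series.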
# MOLT-4 = assay: Growth inhibition of human MOLT4 cells after 48 hrs by sulforhodamine B assay; conditions: MOLT-4, 48 h; for TGI: read-out: pTGI (converted)
# EKVX = assay: Growth inhibition of human EKVX cells after 48 hrs by sulforhodamine B assay; conditions: for TGI: read-out: pTGI (converted)
# HOP-62 = assay: Growth inhibition of human HOP62 cells after 48 hrs by sulforhodamine B assay; conditions: HOP-62, 48 h; for TGI: read-out: pTGI (converted)
# NCI-H226 = assay: Growth inhibition of human NCI-H226 cells after 48 hrs by sulforhodamine B assay; conditions: NCI-H226, 48 h; for TGI: read-out: pTGI (converted)
# NCI-H522 = assay: Growth inhibition of human NCI-H522 cells after 48 hrs by sulforhodamine B assay; conditions: NCI-H522, 48 h; for TGI: read-out: pTGI (converted)
# COLO 205 = assay: Growth inhibition of human COLO205 cells after 48 hrs by sulforhodamine B assay; conditions: COLO 205, 48 h; for TGI: read-out: pTGI (converted)
# HCC 2998 = assay: Growth inhibition of human HCC2998 cells after 48 hrs by sulforhodamine B assay; conditions: HCC 2998, 48 h; for TGI: read-out: pTGI (converted)
# SF-268 = assay: Growth inhibition of human SF268 cells after 48 hrs by sulforhodamine B assay; conditions: SF-268, 48 h; for TGI: read-out: pTGI (converted)
# SNB-19 = assay: Growth inhibition of human SNB19 cells after 48 hrs by sulforhodamine B assay; conditions: SNB-19, 48 h; for TGI: read-out: pTGI (converted)
# U-251 = assay: Growth inhibition of human U251 cells after 48 hrs by sulforhodamine B assay; conditions: U-251, 48 h; for TGI: read-out: pTGI (converted)
# LOX IMVI = assay: Growth inhibition of human LOXIMVI cells after 48 hrs by sulforhodamine B assay; conditions: for TGI: read-out: pTGI (converted)
# SK-MEL-28 = assay: Growth inhibition of human SK-MEL-28 cells after 48 hrs by sulforhodamine B assay; conditions: SK-MEL-28, 48 h; for CC50: read-out: pLC50 (the source's name) (converted); for TGI: read-out: pTGI (converted)
# SK-MEL-5 = assay: Growth inhibition of human SK-MEL-5 cells after 48 hrs by sulforhodamine B assay; conditions: SK-MEL-5, 48 h; for TGI: read-out: pTGI (converted)
# IGROV-1 = assay: Growth inhibition of human IGROV1 cells after 48 hrs by sulforhodamine B assay; conditions: IGROV-1, 48 h; for TGI: read-out: pTGI (converted)
# OVCAR-3 = assay: Growth inhibition of human OVCAR3 cells after 48 hrs by sulforhodamine B assay; conditions: OVCAR-3, 48 h; for TGI: read-out: pTGI (converted)
# NCI/ADR-RES = assay: Growth inhibition of human NCI/ADR-RES cells after 48 hrs by sulforhodamine B assay; conditions: for TGI: read-out: pTGI (converted)
# 786-0 = assay: Growth inhibition of human 786-0 cells after 48 hrs by sulforhodamine B assay; conditions: 786-0, 48 h; for CC50: read-out: pLC50 (the source's name) (converted); for TGI: read-out: pTGI (converted)
# CAKI-1 = assay: Growth inhibition of human Caki1 cells after 48 hrs by sulforhodamine B assay; conditions: CAKI-1, 48 h; for TGI: read-out: pTGI (converted)
# RXF 393 = assay: Growth inhibition of human RXF393 cells after 48 hrs by sulforhodamine B assay; conditions: RXF 393, 48 h; for TGI: read-out: pTGI (converted)
# TK-10 = assay: Growth inhibition of human TK10 cells after 48 hrs by sulforhodamine B assay; conditions: TK-10, 48 h; for TGI: read-out: pTGI (converted)
# DU-145 = assay: Growth inhibition of human DU145 cells after 48 hrs by sulforhodamine B assay; conditions: DU-145, 48 h; for TGI: read-out: pTGI (converted)
# MCF7 = assay: Growth inhibition of human MCF7 cells after 48 hrs by sulforhodamine B assay; conditions: MCF7, 48 h
# MDA-MB-231 = assay: Growth inhibition of human MDA-MB-231/ATCC cells after 48 hrs by sulforhodamine B assay; conditions: MDA-MB-231, 48 h; for CC50: read-out: pLC50 (the source's name) (converted); for TGI: read-out: pTGI (converted)
# [1] = Growth inhibition of human Hs 578T cells after 48 hrs by sulforhodamine B assay; conditions: for CC50: read-out: pLC50 (the source's name) (converted); for TGI: read-out: pTGI (converted)
# BT-549 = assay: Growth inhibition of human BT549 cells after 48 hrs by sulforhodamine B assay; conditions: BT-549, 48 h; for TGI: read-out: pTGI (converted)
# SR = assay: Growth inhibition of human SR cells after 48 hrs by sulforhodamine B assay
# HOP-92 = assay: Growth inhibition of human HOP92 cells after 48 hrs by sulforhodamine B assay; conditions: HOP-92, 48 h
smiles,measurement,setting,value
COc1cc(/C=C/c2cc3c(c(SC)c2)O[C@]2(C)CC[C@@H](O)C(C)(C)[C@H]2C3)cc(O)c1C/C=C(\C)CCC=C(C)C,GI50,HL-60(TB),5.13 µM
same,CC50,HL-60(TB),> 100 µM
same,TGI,HL-60(TB),36.3 µM
same,GI50,MOLT-4,4.27 µM
same,LC50,MOLT-4,> 100 µM
same,TGI,MOLT-4,100 µM
same,GI50,EKVX,40.7 µM
same,LC50 (50% lethal concentration),EKVX,> 100 µM
same,TGI,EKVX,> 100 µM
same,GI50,HOP-62,12 µM
same,LC50,HOP-62,79.4 µM
same,TGI,HOP-62,30.9 µM
same,GI50,NCI-H226,15.1 µM
same,LC50,NCI-H226,> 100 µM
same,TGI,NCI-H226,39.8 µM
same,GI50,NCI-H522,12 µM
same,LC50,NCI-H522,93.3 µM
same,TGI,NCI-H522,33.1 µM
same,GI50,COLO 205,1.35 µM
same,LC50,COLO 205,7.08 µM
same,TGI,COLO 205,3.09 µM
same,GI50,HCC 2998,12 µM
same,LC50,HCC 2998,> 100 µM
same,TGI,HCC 2998,38.9 µM
same,GI50,SF-268,7.41 µM
same,LC50,SF-268,> 100 µM
same,TGI,SF-268,61.7 µM
same,GI50,SNB-19,28.2 µM
same,LC50,SNB-19,> 100 µM
same,TGI,SNB-19,> 100 µM
same,GI50,U-251,5.01 µM
same,LC50,U-251,85.1 µM
same,TGI,U-251,24 µM
same,GI50,LOX IMVI,4.37 µM
same,LC50,LOX IMVI,47.9 µM
same,TGI,LOX IMVI,13.2 µM
same,GI50,SK-MEL-28,12.3 µM
same,CC50,SK-MEL-28,> 100 µM
same,TGI,SK-MEL-28,34.7 µM
same,GI50,SK-MEL-5,9.77 µM
same,LC50,SK-MEL-5,55 µM
same,TGI,SK-MEL-5,23.4 µM
same,GI50,IGROV-1,39.8 µM
same,LC50,IGROV-1,> 100 µM
same,TGI,IGROV-1,> 100 µM
same,GI50,OVCAR-3,5.89 µM
same,LC50,OVCAR-3,43.7 µM
same,TGI,OVCAR-3,18.2 µM
same,GI50,NCI/ADR-RES,11 µM
same,LC50,NCI/ADR-RES,> 100 µM
same,TGI,NCI/ADR-RES,38 µM
same,GI50,786-0,5.01 µM
same,CC50,786-0,67.6 µM
same,TGI,786-0,21.4 µM
same,GI50,CAKI-1,27.5 µM
same,LC50,CAKI-1,> 100 µM
same,TGI,CAKI-1,> 100 µM
same,GI50,RXF 393,1.55 µM
same,LC50 (50% lethal concentration),RXF 393,17.8 µM
same,TGI,RXF 393,4.47 µM
same,GI50,TK-10,20.9 µM
same,LC50,TK-10,> 100 µM
same,TGI,TK-10,> 100 µM
same,GI50,DU-145,8.71 µM
same,LC50,DU-145,93.3 µM
same,TGI,DU-145,29.5 µM
same,GI50,MCF7,7.76 µM
same,LC50,MCF7,> 100 µM
same,TGI,MCF7; read-out: pTGI (converted),45.7 µM
same,GI50,MDA-MB-231,3.39 µM
same,CC50,MDA-MB-231,56.2 µM
same,TGI,MDA-MB-231,14.5 µM
same,GI50,[1],2.4 µM
same,CC50,[1],> 100 µM
same,TGI,[1],19.5 µM
same,GI50,BT-549,18.6 µM
same,LC50,BT-549,> 100 µM
same,TGI,BT-549,> 100 µM
same,GI50,SR,3.8 µM
same,LC50,SR,> 100 µM
same,TGI,SR; read-out: pTGI (converted),> 100 µM
COCOc1cc(/C=C/c2cc(C=O)c3c(c2)C[C@@H]2C(C)(C)[C@H](O)CC[C@@]2(C)O3)cc(OC)c1C/C=C(\C)CCC=C(C)C,GI50,HL-60(TB),3.55 µM
same,CC50,HL-60(TB),> 100 µM
same,TGI,HL-60(TB),60.3 µM
same,GI50,MOLT-4,2.82 µM
same,LC50,MOLT-4,> 100 µM
same,TGI,MOLT-4,13.2 µM
same,GI50,EKVX,5.5 µM
same,LC50 (50% lethal concentration),EKVX,> 100 µM
same,TGI,EKVX,> 100 µM
same,GI50,HOP-62,4.9 µM
same,LC50,HOP-62,> 100 µM
same,TGI,HOP-62,> 100 µM
same,GI50,HOP-92,15.8 µM
same,LC50,HOP-92,> 100 µM
same,TGI,HOP-92; read-out: pTGI (converted),> 100 µM
same,GI50,NCI-H226,28.2 µM
same,LC50,NCI-H226,> 100 µM
same,TGI,NCI-H226,> 100 µM
same,GI50,NCI-H522,18.2 µM
same,LC50,NCI-H522,> 100 µM
same,TGI,NCI-H522,> 100 µM
same,GI50,COLO 205,3.47 µM
same,LC50,COLO 205,51.3 µM
same,TGI,COLO 205,9.33 µM
same,GI50,HCC 2998,12.3 µM
same,LC50,HCC 2998,> 100 µM
same,TGI,HCC 2998,> 100 µM
same,GI50,SF-268,11 µM
same,LC50,SF-268,> 100 µM
same,TGI,SF-268,85.1 µM
same,GI50,SNB-19,16.6 µM
same,LC50,SNB-19,> 100 µM
same,TGI,SNB-19,> 100 µM
same,GI50,U-251,1.74 µM
same,LC50,U-251,> 100 µM
same,TGI,U-251,60.3 µM
same,GI50,LOX IMVI,3.98 µM
same,LC50,LOX IMVI,44.7 µM
same,TGI,LOX IMVI,15.8 µM
same,GI50,SK-MEL-28,2.95 µM
same,CC50,SK-MEL-28,> 100 µM
same,TGI,SK-MEL-28,> 100 µM
same,GI50,SK-MEL-5,7.24 µM
same,LC50,SK-MEL-5,58.9 µM
same,TGI,SK-MEL-5,22.9 µM
same,GI50,IGROV-1,9.77 µM
same,LC50,IGROV-1,> 100 µM
same,TGI,IGROV-1,> 100 µM
same,GI50,OVCAR-3,27.5 µM
same,LC50,OVCAR-3,> 100 µM
same,TGI,OVCAR-3,> 100 µM
same,GI50,NCI/ADR-RES,21.4 µM
same,LC50,NCI/ADR-RES,> 100 µM
same,TGI,NCI/ADR-RES,> 100 µM
same,GI50,786-0,1.02 µM
same,CC50,786-0,> 100 µM
same,TGI,786-0,> 100 µM
same,GI50,CAKI-1,3.98 µM
same,LC50,CAKI-1,> 100 µM
same,TGI,CAKI-1,> 100 µM
same,GI50,RXF 393,0.309 µM
same,LC50 (50% lethal concentration),RXF 393,12.3 µM
same,TGI,RXF 393,1.32 µM
same,GI50,TK-10,25.1 µM
same,LC50,TK-10,> 100 µM
same,TGI,TK-10,> 100 µM
same,GI50,DU-145,13.5 µM
same,LC50,DU-145,> 100 µM
same,TGI,DU-145,> 100 µM
same,GI50,MDA-MB-231,3.39 µM
same,CC50,MDA-MB-231,> 100 µM
same,TGI,MDA-MB-231,15.8 µM
same,GI50,[1],1.74 µM
same,CC50,[1],> 100 µM
same,TGI,[1],> 100 µM
same,GI50,BT-549,3.89 µM
same,LC50,BT-549,> 100 µM
same,TGI,BT-549,63.1 µM
